The values below come from ChEMBL document CHEMBL1126191, “New antiinflammatory agents. 2. 5-Phenyl-3H-imidazo[4,5-c][1,8]naphthyridin-4(5H)-ones: a new class of nonsteroidal antiinflammatory agents with potent activity like glucocorticoids” (J Med Chem, 1992).

In series [1] the test system is Rattus norvegicus. The series is described as follows: Dose of the compound (oral administration) showing antiinflammatory effect on rat paw edema model (carrageenan-induced paw edema, CPE). The format is functional. For orientation: The carrageenan paw model is a standard test of acute inflammation.
Series [2] deals with Rattus norvegicus. Briefly: Dose of the compound (oral administration) showing antiinflammatory effect on rat paw edema model (reversed passive Arthus reaction-induced paw edema, RPAR). The format is functional. In a few lines:
(§1)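 Reversed passive Arthus: male Wistar rats (~150 g, n=5) were dosed orally with compound in 5% arabic gum. Paw volume was measured by plethysmograph before dosing and 2 h after antigen. % inhibition was calculated vs controls, and ED50 came from log-dose linear regression.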

In series [3] the test system is Mus musculus. Briefly: Acute lethal toxicity (peroral administration), determined by observing the mortality for 7 days after the administration in mouse. It is filed as organism-based. The settings on record: in vivo, po, 168 h. In a few lines: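 Male dd mice of 20-25 g, three per group, given compound by mouth once. Mortality followed for 7 days, and the minimum lethal dose (MLD) was recorded in mg/kg po.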

Series [4] concerns Rattus norvegicus. The series is described as follows: Antiinflammatory effect of the compound (oral administration) on rat paw edema model (reversed passive Arthus reaction-induced paw edema, RPAR). The format is functional. In a few lines: as §1
Series [5] concerns Rattus norvegicus. Briefly: Oral dose required for antiinflammatory effect on zymosan induced rat paw edema. The format is functional. In a few lines: (§2)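 Oral dosing in 5% arabic gum suspension to male Wistar rats (~150 g, n=5) 1 h before subplantar injection of 1% zymosan in saline into the hind paw. Paw volume was read by plethysmograph before dosing and 4 h after zymosan.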

Series [6] has as its system Rattus norvegicus. The series is described as follows: Antiinflammatory effect (oral administration), on zymosan-induced rat paw edema at 25 mg/kg. The format is functional. In a few lines: as §2
In series [7] the test system is Rattus norvegicus. The series is described as follows: Antiinflammatory effect of the compound(oral administration) on rat paw edema model(carrageenan-induced paw edema) at 50 mg/kg. The format is functional.
The test system of series [8] is Rattus norvegicus. Briefly: Antiinflammatory effect (oral administration) on rat paw edema model (reversed passive Arthus reaction-induced paw edema) at 10 mg/kg. It is filed as functional. In a few lines: as §1
Series [9] has as its system Rattus norvegicus. The series is described as follows: Antiinflammatory effect in rat paw edema model following 50 mg/kg p.o. administration. It is filed as functional. The note with it: route oral.
The test system of series [10] is Rattus norvegicus. The series is described as follows: Antiinflammatory effect (oral administration) on rat paw edema model (carrageenan-induced paw edema) at 50 mg/kg. The format is functional.
Series [11] has as its system Rattus norvegicus. Briefly: Antiinflammatory effect (oral administration) on rat paw edema model (zymosan-induced paw edema) at 50 mg/kg. It is filed as functional. In a few lines:
as §2

In series [12] the test system is Rattus norvegicus. The series is described as follows: Antiinflammatory effect (oral administration) on rat paw edema model (reversed passive Arthus reaction-induced paw edema) at 5 mg/kg. The format is functional. In a few lines:
as §1

Series [13] concerns Rattus norvegicus. Briefly: Antiinflammatory effect (oral administration), on rat reversed passive Arthus reaction-induced paw edema at 5 mg/kg. The format is functional. In a few lines:
as §1

Series [14] has as its system Rattus norvegicus. The series is described as follows: Antiinflammatory effect of the compound(oral administration) on rat paw edema model(zymosan-induced paw edema) at 50 mg/kg. The format is functional. In a few lines:
as §2

For series [15], the system named is Rattus norvegicus. The series is described as follows: Antiinflammatory effect (oral administration) on rat paw edema model (reversed passive Arthus reaction-induced paw edema) at 100 mg/kg. It is filed as functional. In a few lines:
as §1

Usually ED50 stands for the dose that gives a 50% effect, or the effect in half of the subjects. In general, Inhibition refers to the relative decrease from the control value, in per cent. For orientation: inhibition in vivo means the drop in the measured response relative to a control, in per cent.

As to `CCCn1cnc2c3cccnc3n(-c3ccccc3)c(=O)c21`, the ED40 was determined as 15.9 mg/kg in series [1] and 1.3 mg/kg in series [5]. In [2], this molecule came in with an ED50 of 2 mg/kg. In series [3], the MLD was 200 mg/kg. For the same molecule, the Inhibition in series [4] was 74.4%. The inhibition in vivo at 25 mg/kg in series [6] worked out at 61.2%. In addition, in [7], the inhibition in vivo at 50 mg/kg turned out to be 57.3%.

As for `CC(=O)OCCn1cnc2c3cccnc3n(-c3ccccc3)c(=O)c21`, the inhibition in vivo at 10 mg/kg in series [8] is 11.8%. The results for the ED40 in series [1] and in [5] were 40.3 mg/kg and 19.4 mg/kg, respectively. The MLD in [3] is above 300 mg/kg. For the same molecule, the inhibition in vivo at 25 mg/kg in series [6] amounted to 41.6%. In addition, the inhibition in vivo at 50 mg/kg in [7] was determined as 42.2%.

In the case of `O=c1c2c(ncn2CC2CCCCC2)c2cccnc2n1-c1ccccc1`, the inhibition in vivo at 10 mg/kg in series [8] is 62.9%. For the same molecule, the inhibition in vivo at 50 mg/kg in series [9] worked out at 34.7%. In [2], this molecule yielded an ED50 of 5.7 mg/kg. Also, the MLD in [3] was above 300 mg/kg. Also, the ED40 in series [5] was 11.8 mg/kg. Besides, the inhibition in vivo at 25 mg/kg in series [6] was 49.8%.

Turning to `CCn1cnc2c3cccnc3n(-c3ccccc3)c(=O)c21`, the inhibition in vivo at 10 mg/kg in [8] worked out at 86.9%. Moreover, the ED40 was 13.9 mg/kg in series [1] and 1.6 mg/kg in [5]. In series [2], the ED50 was 1.9 mg/kg. This molecule had an MLD in [3] of 100 mg/kg. In addition, the inhibition in vivo at 25 mg/kg in series [6] turned out to be 77.5%. Further, in [7], the inhibition in vivo at 50 mg/kg amounted to 58.2%.

As for `O=c1c2c(nc(-c3ccccc3)n2Cc2ccccc2)c2cccnc2n1-c1ccccc1`, the inhibition in vivo at 50 mg/kg in series [10] was 0%; in [11], -4%. The inhibition in vivo at 5 mg/kg in [12] worked out at 1.2%.

Turning to `CC(C)Cn1cnc2c3cccnc3n(-c3ccccc3)c(=O)c21`, the inhibition in vivo at 5 mg/kg in series [13] stood at 61.8%. The ED40 in series [1] came to 9.1 mg/kg; in series [5], 0.19 mg/kg. The 50% effect level in series [2] (ED50) was put at a dose of 0.97 mg/kg. This molecule also registered an MLD in series [3] of 300 mg/kg. The inhibition in vivo at 25 mg/kg in series [6] came to 69.7%. Moreover, the inhibition in vivo at 50 mg/kg in [7] was found to be 57.4%.

In the case of `O=c1c2c(ncn2CCCO)c2cccnc2n1-c1ccccc1`, in [13], the inhibition in vivo at 5 mg/kg is 41.3%. The ED40 was 33.5 mg/kg in [1] and 4.8 mg/kg in series [5]. The molecule further registered an ED50 in series [2] of 3.7 mg/kg. This molecule also had an MLD in series [3] above 300 mg/kg. Further, the inhibition in vivo at 25 mg/kg in series [6] amounted to 58.1%. The inhibition in vivo at 50 mg/kg in series [7] came to 42.6%.

On to `CCOCCn1cnc2c3cccnc3n(-c3ccccc3)c(=O)c21`, for which the inhibition in vivo at 5 mg/kg in series [13] is 50.3%. In addition, the ED40 in series [1] is 15.5 mg/kg; in [5], 6 mg/kg. In addition, the 50% effect level in series [2] (ED50) was put at a dose of 3.2 mg/kg. In [3], this molecule gave an MLD above 300 mg/kg. Besides, the inhibition in vivo at 25 mg/kg in [6] was 57.4%. In [7], the inhibition in vivo at 50 mg/kg amounted to 56.7%.

Consider `O=c1c2c(ncn2Cc2cccc(Br)c2)c2cccnc2n1-c1ccccc1`, for which the inhibition in vivo at 10 mg/kg in [8] is 17.2%. Moreover, the inhibition in vivo at 50 mg/kg in series [9] was found to be 26.9%.

With `COC(=O)c1ccc(Cn2cnc3c4cccnc4n(-c4ccccc4)c(=O)c32)cc1`, the inhibition in vivo at 5 mg/kg in [13] was 9.2%. The inhibition in vivo at 50 mg/kg in series [7] amounted to 8.7%; in series [14] it was 9.9%.

As to `Cc1cccc(Cn2cnc3c4cccnc4n(-c4ccccc4)c(=O)c32)c1`, in [8], the inhibition in vivo at 10 mg/kg stood at 33.5%. For the same molecule, in [6], the inhibition in vivo at 25 mg/kg turned out to be 33.3%. The inhibition in vivo at 50 mg/kg in series [7] worked out at 18.4%.

For `O=c1c2c(ncn2CCc2ccccc2)c2cccnc2n1-c1ccccc1`, the inhibition in vivo at 10 mg/kg in [8] worked out at 5.6%. Also, the inhibition in vivo at 50 mg/kg in series [9] turned out to be 2.2%. The MLD in [3] is above 300 mg/kg. For the same molecule, the inhibition in vivo at 25 mg/kg in [6] turned out to be 25.7%.

On to `NC(=O)N1C(=O)/C(=C(\O)c2cccs2)c2cc(Cl)ccc21` [TENIDAP], for which the inhibition in vivo at 100 mg/kg in series [15] was found to be 4.8%. Further, the ED40 in series [1] worked out at 14.8 mg/kg; in series [5], 41.2 mg/kg. The molecule also came in with an MLD in [3] above 300 mg/kg.

As to `COc1cccc(Cn2cnc3c4cccnc4n(-c4ccccc4)c(=O)c32)c1`, the inhibition in vivo at 10 mg/kg in series [8] was found to be 24%. In addition, the inhibition in vivo at 50 mg/kg in series [9] came out at 13%. Further, the inhibition in vivo at 25 mg/kg in series [6] worked out at 43.5%.
